mIAP block – inhibitors of mouse IAP, primary screen, biochemical, luminescence, uHTS; intestinal alkaline phosphatase [Mus musculus]; purified mouse IAP, CDP-Star luminescence, 30 min; inhibition, % at 10 µM; hit rate 0.2% among 330,000; AID 2806, 2010;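 active means inhibition of at least 40% at 10 µM in the primary screen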;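 further: plate controls were DMSO with enzyme for no effect and no enzyme wells for full effect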
hIAP act – human IAP activators, primary screen, biochemical, luminescence, uHTS | Intestinal-type alkaline phosphatase (Homo sapiens), P09923 | purified human IAP, CDP-Star luminescence, 30 min; active compounds read high; 1 = vehicle-only enzyme, 0 = enzyme-free background | activation factor at 10 µM | hit rate 0.16% among 330,000 | AID 2524, 2010;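 active means activation factor of the enzyme at least 2-fold when tested at 20 µM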
Target sequence (P09923 whole entry, looked up): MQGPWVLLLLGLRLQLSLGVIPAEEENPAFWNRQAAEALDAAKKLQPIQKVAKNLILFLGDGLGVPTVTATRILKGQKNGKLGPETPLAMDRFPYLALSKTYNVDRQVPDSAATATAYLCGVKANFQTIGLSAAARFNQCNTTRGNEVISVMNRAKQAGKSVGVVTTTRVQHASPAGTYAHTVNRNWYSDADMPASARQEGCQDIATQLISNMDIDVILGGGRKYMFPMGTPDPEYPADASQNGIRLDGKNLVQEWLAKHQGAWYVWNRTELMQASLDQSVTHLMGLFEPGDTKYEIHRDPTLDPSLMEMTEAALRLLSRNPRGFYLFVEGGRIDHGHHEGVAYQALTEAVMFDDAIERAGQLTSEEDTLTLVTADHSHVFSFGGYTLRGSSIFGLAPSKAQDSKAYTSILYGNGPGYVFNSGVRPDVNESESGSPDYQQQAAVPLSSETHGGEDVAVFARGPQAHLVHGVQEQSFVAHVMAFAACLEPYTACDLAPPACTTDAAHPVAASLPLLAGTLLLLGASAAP
hIAP block – human IAP inhibitors, primary screen, biochemical, luminescence, uHTS; purified IAP, CDP-Star luminescence, 30 min; inhibition, % at 10 µM; hit rate 0.12% among 330,000;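 active means inhibition reaching a set limit with compound at 10 µM in the primary screen, cut at about 35% in these data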;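 further: plate controls were DMSO wells with enzyme for no effect and no-enzyme buffer wells for full effect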
bIAP act – bovine intestinal alkaline phosphatase activators, primary screen, biochemical, bovine IAP, CDP-star luminescence; hit rate 0.17% among 200,000; purified bovine IAP, 30 min; active compounds read high; fold of DMSO-control signal, blank-subtracted; alkaline phosphatase, intestinal [Bos taurus]; activation factor at 20 µM;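 active means activation factor of 2 or more at 20 µM, a signal rise over negative controls twice the positive control's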
mIAP act – activators of mouse IAP, primary screen, biochemical, luminescence, uHTS; hit rate 0.24% among 330,000; activation factor at 10 µM; muIAP, CDP-Star luminescence, 30 min; active compounds read high; 1 = vehicle-only enzyme signal, 0 = enzyme-free wells; AID 2805, 2010; intestinal alkaline phosphatase [Mus musculus];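 active means activation factor of at least 2 at 20 µM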
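System: Mouse IAP enzyme | Also added: CDP-Star substrate | Dosing: Compounds dispensed in DMSO | Schedule: 30 min enzyme-substrate-compound incubation at room temperature | Technique: Chemiluminescence readout | Control set: DMSO-only wells and no-enzyme negative control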
bIAP inh – bovine intestinal alkaline phosphatase inhibitors, primary screen, selectivity assay for TNAP inhibitor project, biochemical, bovine IAP, CDP-star luminescence; purified bovine IAP, 30 min; inhibition, % at 20 µM; 190,000 tested, under 10 active; AID 1019, 2008;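 active means over 50% inhibition of intestinal alkaline phosphatase at 20 µM in the single-dose screen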
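Incubation: 30 min reaction at room temperature / Material: purified bovine intestinal alkaline phosphatase (IAP) enzyme / Input: enzyme at 1/65,000,000 dilution / Dosing: 20 µM single dose / Signal: CDP-star luminescence signal / Reagent: CDP-star chemiluminescent phosphatase substrate, 30 µM final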
hIAP act conf – human IAP activators, confirmation, biochemical, luminescence, single concentration, uHTS hits. shares compounds with hIAP act. purified IAP, CDP-Star luminescence, 30 min; active compounds read low. activation (%Activity, negative = activation), % at 8.3 µM. hit rate 10% among 880. AID 434926, 2010;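 active means at least twofold enzyme activation in any of six single-dose repeats, which the averaged readout prints as negative percent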
* = called active by the depositor; x = no result given. Hits are enriched below; roughly 0.72% of the tested compounds scored in any of these assays.

SMILES	mIAP block	hIAP act	hIAP block	bIAP act	mIAP act	bIAP inh	hIAP act conf
CCCCC#Cc1cncc(C(=O)N/N=C/c2cccc(OC)c2)c1	4	0.6	40*	x	0.96	x	-37
Cc1nnc(N2CCc3ccccc3C2)[nH]c1=O	5	0.64	36*	0.9	0.95	6	-43
Cc1ccc(S(=O)(=O)N(C)CC(=O)Nc2nnc(CC(C)C)s2)cc1	10	1.3	-26	x	0.9	x	x
CCc1ccc(N/C(N)=N/c2nc(CSc3ncccn3)cc(=O)[nH]2)cc1	0	2*	-103	1	1	-4	-44
CCNC(=S)NNC(=O)CSc1nc2ccccc2[nH]1	-10	2.4*	-143	1.3	1.1	-29	-30
COc1cc(/C=C2\Oc3cc(O)ccc3C2=O)ccc1O	20	0.55	46*	x	0.8	x	10
Cc1ccc(CNc2ncc(-c3ccc4c(c3)OCO4)n2C)cc1	6	1.2	-19	1.8	0.94	-83	x
COc1ccc(-c2[nH]ncc2CNCCc2ncccc2C)cc1F	-1	1.1	-7	1.2	1	-21	x
COc1cccc(-c2cccc(NC(=O)C3CCN(Cc4ccc(CO)o4)CC3)c2)c1	3	0.92	8	x	0.97	x	x
CN(C)Cc1cccc([N+](=O)[O-])c1O	8	1.1	-8	x	0.92	x	x
COc1ccc(OC(=O)c2cccnc2)cc1	8	0.59	41*	0.9	0.92	6	7
CCOc1ccc(-c2cc(C(=O)NCCCN3CCCC3)c3ccccc3n2)cc1	4	0.78	22	x	0.96	x	x
CCOc1cccc(OCCOCCOc2ccccc2C(C)=O)c1	-7	2.2*	-124	0.9	1.1	9	-219*
CCOCCCNC(=O)CCC(=O)NNc1nc2ccccc2c2nc(C)nn12	-1	3.1*	-207	1.3	1	-34	4
COC(=O)c1nnn(-c2nonc2N)c1CSc1nc2ccccc2o1	6	3.3*	-227	1	0.94	-1	0
Cc1cc(NC(=O)COC(=O)CNS(=O)(=O)c2c(F)cc(F)cc2Br)no1	1	1.1	-10	x	0.99	x	x
O=C(Nc1ccc(F)cc1F)c1cc(-c2ccco2)nc2ccccc12	14	0.92	8	x	0.86	x	x
Cc1cc(O)c(-c2cc(C(=O)NCCc3ccc(S(N)(=O)=O)cc3)[nH]n2)cc1C	22	2.2*	-123	x	0.78	x	5
COc1cc(/C=C2/C(=O)N(c3cccc(Br)c3)N=C2C)cc(OC)c1O	24	0.64	36*	x	0.77	x	-2
CN(C)c1nc(NC(C)(C)C)nc(SCC(=O)Nc2ccccc2)n1	-16	0.95	5	1.1	1.2	-7	x
CC(C)CCNc1ncnc2c1nnn2Cc1ccccc1Cl	4	0.2	80*	0.9	0.96	7	40
CC(=O)N1CCN(C(=O)COc2ccc(Br)cc2)CC1	3	1.1	-12	1	0.97	2	x
CCOC(=O)c1ccc(S(=O)(=O)Nc2cc(S(=O)(=O)N3CCOCC3)ccc2O)cc1	26	1.3	-31	x	0.74	x	x
Cc1ccc(C)c(NC(=O)c2cc(-c3cc(C)ccc3O)n[nH]2)c1	-12	2.2*	-121	x	1.1	x	-58
